From ChEMBL document CHEMBL4368918, “Structure-Based Design of Inhibitors Selective for Human Proteasome β2c or β2i Subunits” (J Med Chem, 2019) come the findings set out here.

The species named for one assay is Homo sapiens. The assay is described as follows: Selectivity ratio of IC50 for 20S immunoproteasome beta 2 (unknown origin) to IC50 for 20S constitutive proteasome beta 2 trypsin-like activity (unknown origin).
For `Cc1ncc(C(=O)N[C@@H](CC(C)C)C(=O)N[C@@H](CC2CCC3CCCCC3C2)C(=O)N[C@H](/C=C/S(C)(=O)=O)Cc2ccc(CN)cc2)s1` (some centres undefined), the Ratio IC50 was 10.
On to `Cc1ncc(C(=O)N[C@@H](CC(C)C)C(=O)N[C@@H](CC(C)C)C(=O)N[C@H](/C=C/S(C)(=O)=O)Cc2ccc(CN)cc2)s1`, for which the Ratio IC50 turned out to be 10.
Take `Cc1ncc(C(=O)N[C@@H](CC(C)C)C(=O)N[C@@H](CC2CCCC3CCCCC32)C(=O)N[C@H](/C=C/S(C)(=O)=O)Cc2ccc(CN)cc2)s1` (some centres undefined): the Ratio IC50 was determined as 4.
Consider `Cc1ncc(C(=O)N[C@@H](CC(C)C)C(=O)N[C@@H](CCC2CCCCC2)C(=O)N[C@H](/C=C/S(C)(=O)=O)Cc2ccc(CN)cc2)s1`, for which the Ratio IC50 is 25.
On to `CC(C)C[C@H](NC(=O)[C@H](Cc1ccccc1)N=[N+]=[N-])C(=O)N[C@@H](CC(F)(F)F)C(=O)N[C@H](/C=C/S(C)(=O)=O)Cc1ccc(CN)cc1`, for which the Ratio IC50 was found to be 6.
On to `CC(C)C[C@H](NC(=O)c1cc(Cl)ccc1Cl)C(=O)N[C@@H](CC(C)C)C(=O)N[C@H](/C=C/S(C)(=O)=O)Cc1ccc(CN)cc1`, for which the Ratio IC50 was 5.
For `CC(C)C[C@H](NC(=O)[C@H](Cc1ccccc1)N=[N+]=[N-])C(=O)N[C@@H](CC(C)(C)F)C(=O)N[C@H](/C=C/S(C)(=O)=O)Cc1ccc(CN)cc1`, the Ratio IC50 was determined as 3.
Turning to `CC(C)C[C@H](NC(=O)[C@H](CC(C)C)NC(=O)[C@H](Cc1ccccc1)NC(=O)CN=[N+]=[N-])C(=O)N[C@H](/C=C/S(C)(=O)=O)Cc1ccc(CN)cc1`, the Ratio IC50 came out at 0.6.
On the same count and under the same terms, as for `CC1CCC(C[C@H](NC(=O)[C@@H](NC(=O)[C@H](Cc2ccc(CN)cc2)NC(=O)[C@H](Cc2ccccc2)N=[N+]=[N-])C(C)C)C(=O)[C@@]2(C)CO2)CC1` (some centres undefined), the figure is 1.
Turning to `CC(C)C[C@H](NC(=O)c1ccc(-c2ccccc2)nc1)C(=O)N[C@@H](CC(C)C)C(=O)N[C@H](/C=C/S(C)(=O)=O)Cc1ccc(CN)cc1`, the Ratio IC50 is 0.8.
Same read-out and setting: as for `CC(C)[C@H](NC(=O)[C@H](Cc1ccc(CN)cc1)NC(=O)[C@H](Cc1ccccc1)N=[N+]=[N-])C(=O)N[C@@H](CC1CCC2CCCCC2C1)C(=O)[C@@]1(C)CO1` (some centres undefined), the figure is 1; as for `Cc1ncc(C(=O)N[C@@H](CC(C)C)C(=O)N[C@@H](CC2CCCCC2)C(=O)N[C@H](/C=C/S(C)(=O)=O)Cc2ccc(CN)cc2)s1`, 7; as for `Cc1ncc(C(=O)N[C@@H](CC2CCC3CCCCC3C2)C(=O)N[C@@H](CC(C)C)C(=O)N[C@H](/C=C/S(C)(=O)=O)Cc2ccc(CN)cc2)s1` (some centres undefined), 8.
On to `Cc1ncc(C(=O)N[C@@H](CC2CCCC3CCCCC32)C(=O)N[C@@H](CC(C)C)C(=O)N[C@H](/C=C/S(C)(=O)=O)Cc2ccc(CN)cc2)s1` (some centres undefined), for which the Ratio IC50 came out at 21.
`COC[C@H](NC(=O)[C@H](CC(C)C)NC(=O)[C@H](Cc1ccccc1)N=[N+]=[N-])C(=O)N[C@H](/C=C/S(C)(=O)=O)Cc1ccc(CN)cc1`: the Ratio IC50 was determined as 25.
In the case of `CC(C)[C@H](NC(=O)[C@H](Cc1ccc(CN)cc1)NC(=O)[C@H](Cc1ccccc1)N=[N+]=[N-])C(=O)N[C@@H](CC1CC2CCC1C2)C(=O)[C@@]1(C)CO1` (some centres undefined), the Ratio IC50 is 2.7.
For `CC(C)C[C@H](NC(=O)c1cnccn1)C(=O)N[C@@H](C)C(=O)N[C@H](/C=C/S(C)(=O)=O)Cc1ccc(CN)cc1`, the Ratio IC50 was determined as 6.
On to `CC(C)[C@H](NC(=O)[C@H](Cc1ccc(CN)cc1)NC(=O)[C@H](Cc1ccccc1)N=[N+]=[N-])C(=O)N[C@H](C(=O)[C@@]1(C)CO1)C1CCCCC1`, for which the Ratio IC50 worked out at 1.
For the molecule `Cc1ncc(C(=O)N[C@@H](CC(C)C)C(=O)N[C@@H](CC2CCC(C3CCCCC3)CC2)C(=O)N[C@H](/C=C/S(C)(=O)=O)Cc2ccc(CN)cc2)s1` (some centres undefined), the Ratio IC50 stood at 3.
For `Cc1ncc(C(=O)N[C@@H](CC(C)C)C(=O)N[C@@H](CC2CCC(C)CC2)C(=O)N[C@H](/C=C/S(C)(=O)=O)Cc2ccc(CN)cc2)s1` (some centres undefined), the Ratio IC50 is 7.
On to `COC1CCC(C[C@H](NC(=O)[C@H](CC(C)C)NC(=O)c2cnc(C)s2)C(=O)N[C@H](/C=C/S(C)(=O)=O)Cc2ccc(CN)cc2)CC1` (some centres undefined), for which the Ratio IC50 is 8.
For the molecule `Cc1ncc(C(=O)N[C@H](C(=O)N[C@@H](CC(C)C)C(=O)N[C@H](/C=C/S(C)(=O)=O)Cc2ccc(CN)cc2)C2CCCCC2)s1`, the Ratio IC50 came to 1.
Regarding `Cc1ncc(C(=O)N[C@@H](CC2CCC(C3CCCCC3)CC2)C(=O)N[C@@H](CC(C)C)C(=O)N[C@H](/C=C/S(C)(=O)=O)Cc2ccc(CN)cc2)s1` (some centres undefined), the Ratio IC50 was greater than 3.
Consider `Cc1ncc(C(=O)N[C@@H](CC2CCCCC2)C(=O)N[C@@H](CC2CCCCC2)C(=O)N[C@H](/C=C/S(C)(=O)=O)Cc2ccc(CN)cc2)s1`, for which the Ratio IC50 turned out to be 11.
Take `CC(C)C[C@H](NC(=O)CN1CCOCC1)C(=O)N[C@@H](CC(C)C)C(=O)N[C@H](/C=C/S(C)(=O)=O)Cc1ccc(CN)cc1`: the Ratio IC50 turned out to be 1.
As for `Cc1ncc(C(=O)N[C@@H](CC2CCC(C)CC2)C(=O)N[C@@H](CC(C)C)C(=O)N[C@H](/C=C/S(C)(=O)=O)Cc2ccc(CN)cc2)s1` (some centres undefined), the Ratio IC50 was determined as 0.8.
`CC(C)[C@H](NC(=O)[C@H](Cc1ccc(CN)cc1)NC(=O)[C@H](Cc1ccccc1)N=[N+]=[N-])C(=O)N[C@@H](CC1CCC(C2CCCCC2)CC1)C(=O)[C@@]1(C)CO1` (some centres undefined): the Ratio IC50 turned out to be 1.6.

A further assay addresses T1, Proteasome subunit beta type-10 (Homo sapiens, UniProt P40306).
T1 sequence (P40306 whole entry): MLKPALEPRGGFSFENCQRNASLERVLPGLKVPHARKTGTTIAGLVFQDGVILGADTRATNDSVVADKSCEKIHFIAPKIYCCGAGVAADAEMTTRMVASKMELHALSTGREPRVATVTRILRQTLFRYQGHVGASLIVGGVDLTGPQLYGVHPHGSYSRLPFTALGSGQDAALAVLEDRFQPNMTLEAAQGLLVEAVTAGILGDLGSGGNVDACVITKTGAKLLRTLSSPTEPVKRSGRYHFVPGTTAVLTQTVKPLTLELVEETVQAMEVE
Description: Inhibition of 20S immunoproteasome beta 2 (unknown origin) by cell based ABPP assay. In short, it runs like this:
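Living RPMI-8226 cells, (5–8) ×10^5 cells/mL, exposed to inhibitor 1 h at 37 °C, washed, lysed in digitonin buffer 1 h on ice; residual activity labelled with cocktail ABPs, SDS-PAGE in-gel fluorescence, bands divided by mock, Coomassie staining to correct loading. IC50 from mean of three independent experiments.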
Regarding `Cc1ncc(C(=O)N[C@@H](CC(C)C)C(=O)N[C@@H](CC2CCC3CCCCC3C2)C(=O)N[C@H](/C=C/S(C)(=O)=O)Cc2ccc(CN)cc2)s1` (some centres undefined), 170 nM corresponded to half-maximal inhibition (IC50). This counts as sub-micromolar.
On the same count and under the same terms, the value for `Cc1ncc(C(=O)N[C@@H](CC(C)C)C(=O)N[C@@H](CC(C)C)C(=O)N[C@H](/C=C/S(C)(=O)=O)Cc2ccc(CN)cc2)s1` was 700 nM.
As to `Cc1ncc(C(=O)N[C@@H](CC(C)C)C(=O)N[C@@H](CC2CCCC3CCCCC32)C(=O)N[C@H](/C=C/S(C)(=O)=O)Cc2ccc(CN)cc2)s1` (some centres undefined), the IC50 is 175 nM.
On the same count and under the same terms, as for `Cc1ncc(C(=O)N[C@@H](CC(C)C)C(=O)N[C@@H](CCC2CCCCC2)C(=O)N[C@H](/C=C/S(C)(=O)=O)Cc2ccc(CN)cc2)s1`, the figure is 280 nM.
On the same count and under the same terms, as for `CC(C)C[C@H](NC(=O)[C@H](Cc1ccccc1)N=[N+]=[N-])C(=O)N[C@@H](CC(F)(F)F)C(=O)N[C@H](/C=C/S(C)(=O)=O)Cc1ccc(CN)cc1`, the figure is 130 nM.
Same read-out and setting: the value for `CC(C)C[C@H](NC(=O)c1cc(Cl)ccc1Cl)C(=O)N[C@@H](CC(C)C)C(=O)N[C@H](/C=C/S(C)(=O)=O)Cc1ccc(CN)cc1` was 350 nM.
Molecule `CC(C)C[C@H](NC(=O)[C@H](Cc1ccccc1)N=[N+]=[N-])C(=O)N[C@@H](CC(C)(C)F)C(=O)N[C@H](/C=C/S(C)(=O)=O)Cc1ccc(CN)cc1` returned a half-maximal inhibitory concentration (IC50) of 47 nM. This IC50 is about 7.4-fold lower than that of the molecule before.
Still for that read-out and setting: as for `CC(C)C[C@H](NC(=O)[C@H](CC(C)C)NC(=O)[C@H](Cc1ccccc1)NC(=O)CN=[N+]=[N-])C(=O)N[C@H](/C=C/S(C)(=O)=O)Cc1ccc(CN)cc1`, the figure is 22 nM; as for `CC(C)C[C@H](NC(=O)c1ccc(-c2ccccc2)nc1)C(=O)N[C@@H](CC(C)C)C(=O)N[C@H](/C=C/S(C)(=O)=O)Cc1ccc(CN)cc1`, 23 nM.
Molecule `Cc1ncc(C(=O)N[C@@H](CC(C)C)C(=O)N[C@@H](CC2CCCCC2)C(=O)N[C@H](/C=C/S(C)(=O)=O)Cc2ccc(CN)cc2)s1` yielded an IC50 of 260 nM. This IC50 lies about 11-fold higher than the previous one.
Same read-out and setting: the value for `Cc1ncc(C(=O)N[C@@H](CC2CCC3CCCCC3C2)C(=O)N[C@@H](CC(C)C)C(=O)N[C@H](/C=C/S(C)(=O)=O)Cc2ccc(CN)cc2)s1` (some centres undefined) was 4100 nM; that for `Cc1ncc(C(=O)N[C@@H](CC2CCCC3CCCCC32)C(=O)N[C@@H](CC(C)C)C(=O)N[C@H](/C=C/S(C)(=O)=O)Cc2ccc(CN)cc2)s1` (some centres undefined) was 48000 nM; that for `COC[C@H](NC(=O)[C@H](CC(C)C)NC(=O)[C@H](Cc1ccccc1)N=[N+]=[N-])C(=O)N[C@H](/C=C/S(C)(=O)=O)Cc1ccc(CN)cc1` was 200 nM.
As to `CC(C)C[C@H](NC(=O)c1cnccn1)C(=O)N[C@@H](C)C(=O)N[C@H](/C=C/S(C)(=O)=O)Cc1ccc(CN)cc1`, the IC50 amounted to 1350 nM.
`Cc1ncc(C(=O)N[C@@H](CC(C)C)C(=O)N[C@@H](CC2CCC(C3CCCCC3)CC2)C(=O)N[C@H](/C=C/S(C)(=O)=O)Cc2ccc(CN)cc2)s1` (some centres undefined) gave an IC50 of 45 nM.
The molecule `Cc1ncc(C(=O)N[C@@H](CC(C)C)C(=O)N[C@@H](CC2CCC(C)CC2)C(=O)N[C@H](/C=C/S(C)(=O)=O)Cc2ccc(CN)cc2)s1` (some centres undefined) came in with an IC50 of 200 nM.
As to `COC1CCC(C[C@H](NC(=O)[C@H](CC(C)C)NC(=O)c2cnc(C)s2)C(=O)N[C@H](/C=C/S(C)(=O)=O)Cc2ccc(CN)cc2)CC1` (some centres undefined), the IC50 was determined as 360 nM.
Turning to `Cc1ncc(C(=O)N[C@H](C(=O)N[C@@H](CC(C)C)C(=O)N[C@H](/C=C/S(C)(=O)=O)Cc2ccc(CN)cc2)C2CCCCC2)s1`, the IC50 was 61 nM.
For the molecule `Cc1ncc(C(=O)N[C@@H](CC2CCC(C3CCCCC3)CC2)C(=O)N[C@@H](CC(C)C)C(=O)N[C@H](/C=C/S(C)(=O)=O)Cc2ccc(CN)cc2)s1` (some centres undefined), the IC50 is greater than 10000 nM.
`Cc1ncc(C(=O)N[C@@H](CC2CCCCC2)C(=O)N[C@@H](CC2CCCCC2)C(=O)N[C@H](/C=C/S(C)(=O)=O)Cc2ccc(CN)cc2)s1` showed an IC50 of 420 nM. That is a sub-micromolar value.
In the case of `CC(C)C[C@H](NC(=O)CN1CCOCC1)C(=O)N[C@@H](CC(C)C)C(=O)N[C@H](/C=C/S(C)(=O)=O)Cc1ccc(CN)cc1`, half-maximal inhibition (IC50) required 47 nM.
In turn, `Cc1ncc(C(=O)N[C@@H](CC2CCC(C)CC2)C(=O)N[C@@H](CC(C)C)C(=O)N[C@H](/C=C/S(C)(=O)=O)Cc2ccc(CN)cc2)s1` (some centres undefined) showed an IC50 of 325 nM.

A word on the IC50: it is the midpoint of a concentration-inhibition curve. Low values mean higher potency, high ones lower potency.
